# Data taken from ChEMBL document CHEMBL3286159, “Design, synthesis and molecular docking of amide and urea derivatives as Escherichia coli PDHc-E1 inhibitors” (Bioorg Med Chem, 2014).
# Test: Inhibition of purified Escherichia coli PDHc-E1 using sodium pyruvate as substrate assessed as reduction of 2,6-DichloroPhenolindophenol after 3 mins by spectrophotometry
# How it was run: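 E. coli PDHc-E1 expressed as MBP fusion from pMal-C2X in E. coli TB1 (IPTG 0.5 mM, 7 h, 25 °C) and purified by MBP affinity. Mix of 50 mM K3PO4 pH 7.2, 2.0 mM pyruvate, 0.8 mM 2,6-DCPIP, 7.1 µM enzyme and inhibitor preincubated 3 min at 37 °C. ThDP (0–200 µM) added to start. DCPIP reduction read at 600 nm. Initial rates fit to Hill equation for IC50.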
row,IC50 [µM],Compound
1,45.4,Cc1ncc(CNC(=O)COc2ccccc2)c(N)n1
2,9.45,Cc1ncc(CNC(=O)COc2ccc(Cl)cc2Cl)c(N)n1
3,13,Cc1ncc(CNC(=O)COc2ccc(Cl)cc2)c(N)n1
4,3.58,Cc1ncc(CNC(=O)COc2ccc([N+](=O)[O-])cc2)c(N)n1
5,21.6,Cc1ccc(OCC(=O)NCc2cnc(C)nc2N)cc1
6,11.1,Cc1ncc(CNC(=O)COc2ccc(Br)cc2)c(N)n1
7,16.8,COc1ccc(OCC(=O)NCc2cnc(C)nc2N)cc1
8,60.8,Cc1ncc(CNC(=O)COc2ccccc2Br)c(N)n1
9,16.6,Cc1ncc(CNC(=O)COc2ccccc2Cl)c(N)n1
10,17.4,Cc1ncc(CNC(=O)COc2ccc(F)cc2)c(N)n1
11,7.6,Cc1ncc(CNC(=O)COc2ccc(F)cc2Cl)c(N)n1
12,4.9,Cc1ncc(CNC(=O)COc2ccc([N+](=O)[O-])cc2Cl)c(N)n1
13,21.9,Cc1ncc(CNC(=O)COc2ccc(Cl)cc2C)c(N)n1
14,13.4,Cc1ncc(CNC(=O)COc2ccc(C#N)cc2)c(N)n1
15,6.3,COc1ccc(OCNC(=O)NCc2cnc(C)nc2N)cc1

row,Compound,IC50 [µM]
1,Cc1ncc(CNC(=O)NCOc2ccccc2)c(N)n1,12.9
2,Cc1ccc(OCNC(=O)NCc2cnc(C)nc2N)cc1,9.23
3,Cc1ncc(CNC(=O)NCOc2ccc(F)cc2)c(N)n1,10.3
4,Cc1ncc(CNC(=O)NCOc2ccc(Cl)cc2)c(N)n1,3.67
